The values below come from ChEMBL document CHEMBL2029225, “Synthesis of marine-derived 3-alkylpyridinium alkaloids with potent antiprotozoal activity” (ACS Med Chem Lett, 2011).

Structures are written as SMILES. The source made the active and inactive calls. No cut-off for these calls is given here.

The test system of one data set is Trypanosoma brucei brucei. As to the kind of experiment: Antitrypanosomal activity against Trypanosoma brucei brucei 427 at 0.1 uM after 72 hrs by hemocytometry. In kind it is functional, organism-based.
Conditions: not given
Summed up: (§1)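 Reversibility test: bloodstream-form T. brucei cultures seeded at 2 × 10⁴ cells, compound added at t = 0 h. Compound was washed out after 24 h or 48 h, or left in. Growth was monitored over 72 h against drug-free controls.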
With `CCCC[n+]1cccc(CCCCCCCCCCCCCI)c1`, the outcome was inactive.

The test system of the next data set is HEK-293T. Description: Cytotoxicity against human HEK293T cells after 72 hrs by alamar blue assay. It is filed as cell-based.
Conditions: not given
(The colour change of resazurin is a common sign of viable cells or microbes.)
Usually EC50 stands for the concentration that produces a half-maximal response. `OCCCCCCCCCCCCCc1cccnc1` returned an EC50 of 204 µM.
Same read-out and setting: the result for `c1cc2c[n+](c1)CCCCCCCCCCCCCc1ccc[n+](c1)CCCCCCCCCCCCCc1ccc[n+](c1)CCCCCCCCCCCCCc1ccc[n+](c1)CCCCCCCCCCCCC2` reads 14 µM.
Compound `CCCC[n+]1cccc(CCCCCCCCCCCCCI)c1` gave an EC50 of 26 µM.

The next data set deals with Trypanosoma brucei brucei. Description: Antitrypanosomal activity against bloodstream form of Trypanosoma brucei brucei 427 (BS221) assessed as increased propidium iodide uptake at >/=100 times EC50 after 8 hrs by real-time cell lysis assay. It is filed as functional, organism-based.
Conditions: not given
Summed up: (§2)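 Real-time lysis assay with bloodstream-form T. brucei: propidium iodide in the medium fluoresces only on binding DNA/RNA in membrane-compromised cells. Fluorescence was followed for up to 8 h across a range of concentrations. The read-out was the time to reach 80% lysis versus concentration.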
In the case of `CCCC[n+]1cccc(CCCCCCCCCCCCCI)c1`, the result was Active.

The subject of another data set is Trypanosoma brucei brucei. Description: Antitrypanosomal activity against digitonin permeabilized bloodstream form of Trypanosoma brucei brucei s427 assessed as DNA fragmentation at 1 uM at 24 hrs by flow cytometry. In kind it is functional, organism-based.
Conditions: not given
A digest of the protocol:
(§3)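 Bloodstream-form T. brucei cultures were exposed to compound for up to 48 h, with duplicate samples taken at 24 and 48 h. Lysis sample: PI added directly for 10 min. DNA-content sample: fixed in 70% methanol or permeabilized with digitonin, RNase-treated, then PI-stained. 10000 cells were counted per panel by flow cytometry, and the experiment was run three times.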
For orientation: Flow cytometry measures light scatter and fluorescence of single cells or particles in a stream.
For the compound `CCCC[n+]1cccc(CCCCCCCCCCCCCI)c1`, the result was inactive.

A further data set deals with Trypanosoma brucei brucei. As to the kind of experiment: Antitrypanosomal activity against digitonin permeabilized bloodstream form of Trypanosoma brucei brucei s427 assessed as increase in propidium iodide uptake at 1 uM at 24 hrs by flow cytometry. It is filed as functional, organism-based.
Conditions: not given
Summed up:
as §3
For `CCCC[n+]1cccc(CCCCCCCCCCCCCI)c1`, the outcome was Active.

The test system of the next data set is Trypanosoma brucei brucei. As to the kind of experiment: Antitrypanosomal activity against bloodstream form of Trypanosoma brucei brucei s427 assessed as cell cylce arrest at 0.3 uM after 24 hrs by flow cytometry. In kind it is functional, organism-based.
Conditions: not given
A digest of the protocol: as §3
In the case of `CCCC[n+]1cccc(CCCCCCCCCCCCCI)c1`, the outcome was inactive.

The next data set deals with Trypanosoma brucei brucei. Description: Antitrypanosomal activity against bloodstream form of Trypanosoma brucei brucei s427 assessed as increase in propidium iodide uptake at 0.3 uM after 48 hrs by flow cytometry. In kind it is functional, organism-based.
Conditions: not given
A digest of the protocol: as §3
In the case of `CCCC[n+]1cccc(CCCCCCCCCCCCCI)c1`, the outcome was Active.

The subject of a further data set is Trypanosoma brucei brucei. As to the kind of experiment: Antitrypanosomal activity against TbAt1-deficient bloodstraem form Trypanosoma brucei brucei B48 after 72 hrs by alamar blue assay. In kind it is functional, organism-based. The settings on record: B48, 72 h.
Take `OCCCCCCCCCCCCCc1cccnc1`: the EC50 came out at 35 µM.
In the case of `c1cc2c[n+](c1)CCCCCCCCCCCCCc1ccc[n+](c1)CCCCCCCCCCCCCc1ccc[n+](c1)CCCCCCCCCCCCCc1ccc[n+](c1)CCCCCCCCCCCCC2`, it took 0.42 µM to reach a half-maximal effect (EC50).
In turn, `CCCC[n+]1cccc(CCCCCCCCCCCCCI)c1` registered an EC50 of 0.034 µM.

A further data set relates to Trypanosoma brucei brucei. Description: Antitrypanosomal activity against bloodstream form of Trypanosoma brucei brucei 427 (BS221) after 72 hrs by alamar blue assay. In kind it is functional, organism-based.
Conditions: not given
Turning to `OCCCCCCCCCCCCCc1cccnc1`, it took 16 µM to reach a half-maximal effect (EC50).
The compound `c1cc2c[n+](c1)CCCCCCCCCCCCCc1ccc[n+](c1)CCCCCCCCCCCCCc1ccc[n+](c1)CCCCCCCCCCCCCc1ccc[n+](c1)CCCCCCCCCCCCC2` gave an EC50 of 0.56 µM.
On the same count and under the same terms, next, `CCCC[n+]1cccc(CCCCCCCCCCCCCI)c1`: 0.014 µM.

The next data set has as its system Leishmania mexicana. As to the kind of experiment: Antileishmanial activity against amastigotes of Leishmania mexicana MNYC/BZ/62/M379 after 72 hrs by alamar blue assay. It is filed as functional, organism-based. The settings on record: MNYC/BZ/62/M379, 72 h.
`OCCCCCCCCCCCCCc1cccnc1`: the EC50 was over 50 µM.
Take `c1cc2c[n+](c1)CCCCCCCCCCCCCc1ccc[n+](c1)CCCCCCCCCCCCCc1ccc[n+](c1)CCCCCCCCCCCCCc1ccc[n+](c1)CCCCCCCCCCCCC2`: the EC50 is 1.1 µM.
`CCCC[n+]1cccc(CCCCCCCCCCCCCI)c1` yielded an EC50 of 0.29 µM.

The test system of the next data set is Trypanosoma brucei brucei. Description: Antitrypanosomal activity against TbAt1-deficient bloodstraem form of Trypanosoma brucei brucei 427 (BS221) after 72 hrs by alamar blue assay. In kind it is functional, organism-based.
Conditions: not given
`OCCCCCCCCCCCCCc1cccnc1` gave an EC50 of 34 µM.
Still for that read-out and setting: the result for `c1cc2c[n+](c1)CCCCCCCCCCCCCc1ccc[n+](c1)CCCCCCCCCCCCCc1ccc[n+](c1)CCCCCCCCCCCCCc1ccc[n+](c1)CCCCCCCCCCCCC2` reads 0.66 µM; that for `CCCC[n+]1cccc(CCCCCCCCCCCCCI)c1`, 0.063 µM.

Test system in a further data set: not listed separately
Description: Selectivity ratio of EC50 for human HEK293 cells to EC50 for TbAt1-deficient bloodstraem form of Trypanosoma brucei brucei 427 (BS221). In kind it is ADME, cell-based. The settings on record: read-out: Ratio EC50.
For the compound `CCCC[n+]1cccc(CCCCCCCCCCCCCI)c1`, the selectivity ratio is over 1000.

In the next data set the test system is Leishmania major. Description: Antileishmanial activity against promastigotes of Leishmania major Friedlin after 72 hrs by alamar blue assay. It is filed as functional, organism-based.
Conditions: not given
As for `OCCCCCCCCCCCCCc1cccnc1`, the concentration giving a half-maximal response (EC50) is over 50 µM.
Regarding `c1cc2c[n+](c1)CCCCCCCCCCCCCc1ccc[n+](c1)CCCCCCCCCCCCCc1ccc[n+](c1)CCCCCCCCCCCCCc1ccc[n+](c1)CCCCCCCCCCCCC2`, a half-maximal response (EC50) required 0.64 µM.
`CCCC[n+]1cccc(CCCCCCCCCCCCCI)c1` had a concentration giving a half-maximal response (EC50) of 0.36 µM.

The subject of the next data set is Trypanosoma brucei brucei. As to the kind of experiment: Antitrypanosomal activity against bloodstream form of Trypanosoma brucei brucei 427 (BS221) assessed as increased propidium iodide uptake at 50 to 100 uM after 30 mins by real-time cell lysis assay. In kind it is functional, organism-based.
Conditions: not given
Summed up:
as §2
As to `c1cc2c[n+](c1)CCCCCCCCCCCCCc1ccc[n+](c1)CCCCCCCCCCCCCc1ccc[n+](c1)CCCCCCCCCCCCCc1ccc[n+](c1)CCCCCCCCCCCCC2`, the outcome was Active.
On the same count and under the same terms, next, `CCCC[n+]1cccc(CCCCCCCCCCCCCI)c1`: “Active”.

Test system in the next data set: not listed separately
As to the kind of experiment: Selectivity ratio of EC50 for human HEK293 cells to EC50 for bloodstream form of Trypanosoma brucei brucei 427 (BS221). In kind it is ADME, cell-based. The settings on record: read-out: Ratio EC50.
As to `CCCC[n+]1cccc(CCCCCCCCCCCCCI)c1`, the selectivity ratio was over 1000.

Another data set deals with Plasmodium falciparum. Description: Antiplasmodial activity against Plasmodium falciparum 3D7 assessed as inhibition of [3H]hypoxanthine incorporation after 18 hrs by liquid scintillation counting. In kind it is functional, organism-based.
Conditions: not given
With `OCCCCCCCCCCCCCc1cccnc1`, the EC50 was determined as 7.5 µM.
Turning to `c1cc2c[n+](c1)CCCCCCCCCCCCCc1ccc[n+](c1)CCCCCCCCCCCCCc1ccc[n+](c1)CCCCCCCCCCCCCc1ccc[n+](c1)CCCCCCCCCCCCC2`, the EC50 came out at 0.19 µM.
Still for that read-out and setting: the result for `CCCC[n+]1cccc(CCCCCCCCCCCCCI)c1` reads 0.31 µM.

The next data set deals with Trypanosoma brucei brucei. Description: Antitrypanosomal activity against Trypanosoma brucei brucei 427 at 10 uM after 24 hrs by hemocytometry. It is filed as functional, organism-based.
Conditions: not given
A digest of the protocol: as §1
With `CCCC[n+]1cccc(CCCCCCCCCCCCCI)c1`, the outcome was Active.

The next data set concerns Trypanosoma brucei brucei. As to the kind of experiment: Antitrypanosomal activity against bloodstream form of Trypanosoma brucei brucei s427 assessed as DNA fragmentation at 0.3 uM after 48 hrs by flow cytometry. In kind it is functional, organism-based.
Conditions: not given
A digest of the protocol:
as §3
In the case of `CCCC[n+]1cccc(CCCCCCCCCCCCCI)c1`, the result was Active.

For the next data set, the system named is Trypanosoma brucei brucei. As to the kind of experiment: Antitrypanosomal activity against Trypanosoma brucei brucei 427 at 1 uM after 24 hrs by hemocytometry. It is filed as functional, organism-based.
Conditions: not given
A digest of the protocol: as §1
`CCCC[n+]1cccc(CCCCCCCCCCCCCI)c1`: the result was Active.

In another data set the test system is Trypanosoma brucei brucei. Description: Antitrypanosomal activity against digitonin permeabilized bloodstream form of Trypanosoma brucei brucei s427 assessed as decrease in 2C/4C DNA content by DAPI staining-based fluorescent microscopy. In kind it is functional, organism-based.
Conditions: not given
In the case of `CCCC[n+]1cccc(CCCCCCCCCCCCCI)c1`, the result was inactive.

The test system of another data set is Trypanosoma brucei brucei. Description: Antitrypanosomal activity against bloodstream form of Trypanosoma brucei brucei 427 (BS221) assessed as increased propidium iodide uptake at 10 to 50 times EC50 after by real-time cell lysis assay. It is filed as functional, organism-based.
Conditions: not given
Summed up:
as §2
For `c1cc2c[n+](c1)CCCCCCCCCCCCCc1ccc[n+](c1)CCCCCCCCCCCCCc1ccc[n+](c1)CCCCCCCCCCCCCc1ccc[n+](c1)CCCCCCCCCCCCC2`, the result was Active.
